Calls of active or inactive are those of the source. The calls are words filed in the database; no cut-off is given here.
Columns and labels:
[1] = Stability in pH 7.4 buffer assessed as compound remaining level at 37 degC by HPLC analysis; type: physicochemical
How it was run: (§1)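 Prodrug incubated in buffer (0.1 M HCl, pH 5.8, 6.8 or 7.4) at 37 °C; percent of compound remaining determined by HPLC; remaining percentage reported after 3 h, stability meaning no hydrolysis after 2 h.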

[2] = Stability in pH 6.8 buffer assessed as compound remaining level at 37 degC by HPLC analysis; type: physicochemical; how it was run: as §1
[3] = Half life in mouse plasma by HPLC analysis; type: ADME, cell-free
How it was run: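 Prodrug incubated in plasma at 37 °C, with percent remaining determined by HPLC to derive half-life.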

Hepatitis B virus [4] = test: Antiviral activity against HBV infected in human HepG2.2.15 cells assessed as reduction in viral DNA levels incubated for 6 days by PCR analysis; type: functional, organism-based; settings: HepG2 2.2.15, 144 h
Hepatitis B virus [5] = test: Antiviral activity against multidrug-resistant HBV infected in human HepG2.1403F cells assessed as reduction in viral replication incubated for 6 days by PCR analysis; type: functional, organism-based; settings: 144 h
How it was run: (§2)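 Wild-type HBV replication measured in HepAD38 and HepG2.2.15 cells, lamivudine/entecavir-resistant HBV in HepG2.A64 cells (rtL180M+rtT184L+rtM204V) and multidrug-resistant HBV in HepG2.1403F cells (rtL180M+rtM204V+rtS202G+rtN236T). Read-out is reduction of HBV DNA. EC50 is reported as mean ± SD.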

Hepatitis B virus [6] = test: Antiviral activity against HBV infected in human HepAD38 cells assessed as reduction in viral DNA levels incubated for 6 days by PCR analysis; type: functional, organism-based; settings: HePAD38, 144 h
Hepatitis B virus [7] = test: Antiviral activity against HBV infected in human HepG2.A64 cells containing reverse transcriptase L180M/T184L/M204V mutant assessed as reduction in viral replication incubated for 6 days by PCR analysis; type: functional, organism-based; settings: HepG2.A64, 144 h; how it was run: as §2
HepG2 2.2.15 = test: Inhibition of reverse transcriptase in HBV infected in human HepG2.2.15 cells assessed as induction of intracellular viral RNA accumulation at 2 uM for 4 days by qPCR or qRT-PCR relative to control; type: cell-based; settings: Hepatitis B virus
[8] = Cytotoxicity in human HepG2 cells assessed as induction of cell killing; type: cell-based
Hepatitis B virus [9] = test: Antiviral activity against HBV infected in human HepG2.2.15 cells assessed as inhibition of intracellular viral DNA accumulation at 2 uM for 4 days by qPCR or qRT-PCR relative to control; type: functional, organism-based; settings: HepG2 2.2.15
How it was run: (§3)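 HepAD38 or HepG2.2.15 cells were treated at 2 µM for 4 days, with medium replaced every 2 days. Intracellular and extracellular DNA and RNA were quantified by qPCR or qRT-PCR, and HBeAg and HBsAg by ELISA. Results were compared with DMSO vehicle as mean ± SD, using a two-tailed t-test.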

Hepatitis B virus [10] = test: Inhibition of HBsAg secretion in HBV infected human HepG2.2.15 cells at 2 uM for 4 days by ELISA; type: functional, organism-based; settings: HepG2 2.2.15; how it was run: as §3
Hepatitis B virus [11] = test: Antiviral activity against HBV infected in human HepAD38 cells assessed as inhibition of intracellular viral RNA accumulation at 2 uM for 4 days by qPCR or qRT-PCR relative to control; type: functional, organism-based; how it was run: as §3
Hepatitis B virus [12] = test: Antiviral activity against HBV infected in human HepAD38 cells assessed as inhibition of intracellular total viral RNA accumulation at 2 uM for 4 days by qPCR or qRT-PCR relative to control; type: functional; how it was run: as §3
Hepatitis B virus [13] = test: Antiviral activity against HBV infected in human HepAD38 cells assessed as inhibition of intracellular viral DNA accumulation at 2 uM for 4 days by qPCR or qRT-PCR relative to control; type: functional, organism-based; how it was run: as §3
Hepatitis B virus [14] = test: Inhibition of HBeAg secretion in HBV infected human HepG2.2.15 cells at 2 uM for 4 days by ELISA relative to control; type: functional, organism-based; settings: HepG2 2.2.15; how it was run: as §3
Hepatitis B virus [15] = test: Inhibition of HBsAg secretion in HBV infected human HepAD38 cells at 2 uM for 4 days by ELISA; type: functional, organism-based; how it was run: as §3
[16] = Solubility in pH 5.8 phosphate buffer at 1 mg at 25 degC by HPLC analysis; type: physicochemical
How it was run: (§4)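 Solubility determined in water or 0.067 M phosphate buffer at pH 5.8, 6.8 and 7.4. Values are reported in mg/mL; ND means below the detection limit.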

[17] = Solubility in pH 6.8 phosphate buffer at 1 mg at 25 degC by HPLC analysis; type: physicochemical; how it was run: as §4
[18] = Solubility in water at 1 mg at 25 degC by HPLC analysis; type: physicochemical; how it was run: as §4
Hepatitis B virus [19] = test: Antiviral activity against HBV infected in human HepG2.2.15 cells assessed as inhibition of intracellular viral RNA accumulation at 2 uM for 4 days by qPCR or qRT-PCR relative to control; type: functional, organism-based; settings: HepG2 2.2.15; how it was run: as §3
[20] = Cytotoxicity in human HepAD38 cells assessed as induction of cell killing; type: cell-based
[21] = Selectivity index, ratio of CC50 for cytotoxicity in human HepAD38 cells assessed as induction of cell killing to EC50 for antiviral activity against HBV infected in human HepAD38 cells assessed as reduction in viral DNA levels incubated for 6 days by PCR analysis; type: toxicity, cell-based; settings: read-out: Ratio CC50/EC50
[22] = Intrinsic clearance in mouse liver microsomes; type: ADME, Microsome; settings: read-out: CLH
[23] = Solubility in pH 7.4 phosphate buffer at 1 mg at 25 degC by HPLC analysis; type: physicochemical; how it was run: as §4
Hepatitis B virus [24] = test: Induction of capsid assembly of recombinant HBV core protein 149 (1 to 149 residues) at 10 uM incubated overnight by electron microscopy
How it was run: (§5)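 Core protein N-terminal domain Cp149 (aa 1-149, 5 μM) incubated with compound (10 μM) or DMSO overnight at 37 °C in 150 mM NaCl, 50 mM HEPES, pH 7.4. Assembly is read by EM and by size-exclusion chromatography. In SEC, capsids elute early (about 1.08 mL) and dimers late (about 1.97 mL). Peak AUCs and the capsid/dimer AUC ratio are calculated.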

Hepatitis B virus [25] = test: Induction of capsid assembly of recombinant HBV core protein 149 (1 to 149 residues) assessed as capsid peak AUC at 10 uM incubated overnight by UV detector based analysis (reference value: 0.96); how it was run: as §5
Hepatitis B virus [26] = test: Induction of capsid assembly of recombinant HBV core protein 149 (1 to 149 residues) assessed as capsid peak AUC/Cp dimer peak AUC at 10 uM incubated overnight by UV detector based analysis (reference value: 0.59); how it was run: as §5
Hepatitis B virus [27] = test: Induction of capsid assembly of recombinant HBV core protein 149 (1 to 149 residues) at 10 uM incubated overnight by SEC analysis; how it was run: as §5
Hepatitis B virus [28] = test: Induction of capsid assembly of recombinant HBV core protein 149 (1 to 149 residues) assessed as Cp dimer peak AUC at 10 uM incubated overnight by UV detector based analysis (reference value: 1.63); how it was run: as §5
[29] = Stability in pH 5.8 buffer assessed as compound remaining level at 37 degC by HPLC analysis; type: physicochemical; how it was run: as §1
[30] = Intrinsic clearance in human liver microsomes; type: ADME, Microsome; settings: read-out: CLH
[31] = phosphate buffer, read-out: solubility

With Cc1cc(Nc2nn(C3CC3)c3cnc(S(=O)(=O)N4CCC(OC(=O)[C@@H](N)C(C)C)CC4)cc23)ccc1F.O=C(O)C(F)(F)F the Stability [1] was “Stable”, the Stability [2] was “Unstable” and the half-life [3] was 1080 min.

Compound Nc1ccn([C@@H]2CS[C@H](CO)O2)c(=O)n1 [LAMIVUDINE] has an EC50 (Hepatitis B virus [4]) of 3.8 nM, an EC50 (Hepatitis B virus [5]) greater than 10000 nM and an EC50 (Hepatitis B virus [6]) of 70 nM. The EC50 (Hepatitis B virus [7]) was greater than 10000 nM, the inhibition (HepG2 2.2.15) was “Active” and the CC50 [8] was greater than 100 µM.

For CCOC(=O)C1=C(CN2CCOCC2)NC(c2nccs2)=NC1c1ccc(F)cc1Br (centres undefined), the inhibition (Hepatitis B virus [9]) was “Active”, the EC50 (Hepatitis B virus [4]) was 6.6 nM and the inhibition (Hepatitis B virus [10]) was “inactive”. For the same compound, the EC50 (Hepatitis B virus [5]) was 42 nM, the inhibition (Hepatitis B virus [11]) was “Active” and the EC50 (Hepatitis B virus [6]) was 13 nM. For the same compound, the inhibition (Hepatitis B virus [12]) was “Active”, the inhibition (Hepatitis B virus [13]) was “Active” and the EC50 (Hepatitis B virus [7]) was 6.3 nM. For the same compound, the inhibition (Hepatitis B virus [14]) was “Active” and the inhibition (Hepatitis B virus [15]) was “inactive”.

In the case of Cc1cc(Nc2nn(C3CC3)c3cnc(S(=O)(=O)N4CCC(OC(=O)CN(C)C)CC4)cc23)ccc1F.O=C(O)/C=C\C(=O)O, the solubility [16] is reported as 7930 µg/mL, the solubility ([17]; BLD = below limit of detection) is reported as “Bld” and the solubility [18] is reported as 4200 µg/mL.

With O=S(=O)(c1cc2c(Nc3ccc(F)c(C(F)F)c3)nn(C3CC3)c2cn1)N1CCC(O)CC1 the inhibition (Hepatitis B virus [9]) was “Active”, the inhibition (Hepatitis B virus [19]) was “Active” and the EC50 (Hepatitis B virus [4]) was 42 nM. For the same compound, the CC50 [20] was greater than 100 µM, the inhibition (Hepatitis B virus [10]) was “inactive” and the EC50 (Hepatitis B virus [5]) was 13 nM. The selectivity ratio at 144 h [21] was greater than 1410, the inhibition (Hepatitis B virus [11]) was “Active” and the EC50 (Hepatitis B virus [6]) was 71 nM. For the same compound, the inhibition (Hepatitis B virus [13]) was “Active”, the EC50 (Hepatitis B virus [7]) was 2.2 nM and the microsomal CLint [22] was 6.9 µL/min/mg. For the same compound, the CC50 [8] was greater than 100 µM and the inhibition (Hepatitis B virus [15]) was “inactive”.

In the case of Cc1cc(Nc2nn(C3CC3)c3cnc(S(=O)(=O)N4CCC(OC(=O)CN(C)C)CC4)cc23)ccc1F.Cl, the solubility [16] is reported as 6750 µg/mL, the solubility [17, 31] is reported as 40 µg/mL and the solubility [23] is reported as 16 µg/mL. The solubility [18] was 6900 µg/mL.

In the case of O=S(=O)(c1ccc2c(c1)c(Nc1cc(F)c(F)c(F)c1)nn2C1CC1)N1CCC(O)CC1, the Activity (Hepatitis B virus [24]) is reported as “Active”, the AUC (Hepatitis B virus [25]) is reported as 0.56 and the AUC (Hepatitis B virus [26]) is reported as 1.43. The Activity (Hepatitis B virus [27]) was “Active”, the CC50 [20] was 100 µM and the AUC (Hepatitis B virus [28]) was 0.39. It also gave an EC50 (Hepatitis B virus [6]) of 270 nM.

CS(=O)(=O)O.CS(=O)(=O)O.Cc1cc(Nc2nn(C3CC3)c3cnc(S(=O)(=O)N4CCC(OC(=O)CN(C)C)CC4)cc23)ccc1F gave a solubility [16] of 7080 µg/mL, a solubility [17, 31] of 7690 µg/mL and a solubility [23] of 230 µg/mL. For the same compound, the solubility [18] was 7900 µg/mL.

Cc1cc(Nc2nn(C3CC3)c3cnc(S(=O)(=O)N4CCC(OC(=O)CN)CC4)cc23)ccc1F.O=C(O)C(F)(F)F gave a Stability [1] of 74.2%, a Stability [2] of 67.6% and a half-life [3] of 77.5 min. The Stability [29] was 88.3%.

With Cc1cc(Nc2nn(C3CC3)c3cnc(S(=O)(=O)N4CCOCC4)cc23)ccc1F the CC50 [20] was greater than 100 µM, the EC50 (Hepatitis B virus [6]) was 42 nM and the microsomal CLint [22] was 53.5 µL/min/mg. For the same compound, the microsomal CLint [30] was 38 µL/min/mg.

Work on Cc1cc(Nc2nn(C3CC3)c3ccc(S(=O)(=O)N4CCOCC4)cc23)ccc1F yielded a CC50 [20] greater than 100 µM, an EC50 (Hepatitis B virus [6]) of 57 nM and a microsomal CLint [22] of 26.9 µL/min/mg. It also gave a microsomal CLint [30] of 41 µL/min/mg.
